Laboratory results as given in ChEMBL document CHEMBL1921735, “Antibacterial optimization of 4-aminothiazolyl analogues of the natural product GE2270 A: identification of the cycloalkylcarboxylic acids” (J Med Chem, 2011).
Values after ≈ are worked out from the molar mass of the structure shown. Active and inactive are the calls of the source.

Assays:
Enterococcus faecalis [1] = test: Antibacterial activity against Enterococcus faecalis ATCC 29212 by CLSI M07-A8 method; format: functional
Summary of the method: (§1)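 Broth microdilution MIC run per CLSI M07-A8 (2009).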

Enterococcus faecium = test: Antibacterial activity against Enterococcus faecium 7130724 by CLSI M07-A8 method; format: functional; summary of the method: as §1
Staphylococcus aureus [2] = test: Antibacterial activity against methicillin-resistant Staphylococcus aureus isolate A4.018 by CLSI M07-A8 method; format: functional
Streptococcus pyogenes = test: Antibacterial activity against Streptococcus pyogenes ATCC BAA-595 by CLSI M07-A8 method; format: functional; summary of the method: as §1
Staphylococcus aureus [3] = test: Antibacterial activity against GE2270-A-resistant Staphylococcus aureus harboring tufA G258D mutant gene by CLSI M07-A8 method; format: functional
Staphylococcus aureus [4] = test: Antibacterial activity against Staphylococcus aureus ATCC 49951 infected in CD1 mouse assessed as protection against bacterial infection administered 5 hrs post infection measured on day 5; format: functional
Summary of the method: (§2)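 Mouse lethal systemic infection: ip injection of 1 × 10^8 cfu/mouse (10−100× minimal lethal dose), E. faecalis in 50% sterile rat fecal extract, S. aureus in 0.9% NaCl. Therapy by tail-vein bolus at several doses, six mice per group. Started immediately for E. faecalis; at 1 and 5 h post-inoculation for S. aureus.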

Enterococcus faecalis [5] = test: Antibacterial activity against Enterococcus faecalis isolate NB04025 infected in CD1 mouse assessed as protection against bacterial infection administered immediately after infection measured on day 5; format: functional; conditions: isolate NB04025, 120 h; summary of the method: as §2
Streptococcus pneumoniae = test: Antibacterial activity against Streptococcus pneumoniae by CLSI M07-A8 method; format: functional, organism-based; summary of the method: as §1
Escherichia coli = test: Antibacterial activity against Escherichia coli S30 assessed as inhibition of protein synthesis after 2 hrs by luminescence analysis; conditions: S30, 2 h

Row | SMILES | MIC (Enterococcus faecalis [1]) | MIC (Enterococcus faecium) | MIC (Staphylococcus aureus [2]) | MIC (Streptococcus pyogenes) | Activity (Staphylococcus aureus [3]) | ED50 (Staphylococcus aureus [4]) | ED50 (Enterococcus faecalis [5]) | Activity (Streptococcus pneumoniae) | IC50 (Escherichia coli)
1 | CNC(=O)C[C@@H]1NC(=O)c2csc(n2)-c2ccc(-c3nc(NC(=O)CCCCC(=O)O)cs3)nc2-c2csc(n2)-c2csc(n2)[C@H]([C@@H](O)c2ccccc2)NC(=O)CNC(=O)c2nc(sc2COC)[C@H](C(C)C)NC(=O)c2nc1sc2C | 0.06 µg/mL (≈ 0.049 µM) | 0.125 µg/mL (≈ 0.102 µM) | 0.125 µg/mL (≈ 0.102 µM) | 4 µg/mL (≈ 3.27 µM) | inactive | 10.5 mg/kg | 5.5 mg/kg | Active | 1200 nM
2 | CNC(=O)C[C@@H]1NC(=O)c2csc(n2)-c2ccc(-c3nc(NC(=O)OCCOCCOCCOC)cs3)nc2-c2csc(n2)-c2csc(n2)[C@H]([C@@H](O)c2ccccc2)NC(=O)CNC(=O)c2nc(sc2COC)[C@H](C(C)C)NC(=O)c2nc1sc2C | 0.5 µg/mL (≈ 0.389 µM) | 0.5 µg/mL (≈ 0.389 µM) | 4 µg/mL (≈ 3.11 µM) | > 32 µg/mL |  |  |  | Active | 10800 nM
3 | CNC(=O)C[C@@H]1NC(=O)c2csc(n2)-c2ccc(-c3nc(NC(=O)CCCCP(=O)(O)O)cs3)nc2-c2csc(n2)-c2csc(n2)[C@H]([C@@H](O)c2ccccc2)NC(=O)CNC(=O)c2nc(sc2COC)[C@H](C(C)C)NC(=O)c2nc1sc2C | > 32 µg/mL | > 32 µg/mL | > 32 µg/mL | > 32 µg/mL |  |  |  | Active | 1500 nM
4 | CNC(=O)C[C@@H]1NC(=O)c2csc(n2)-c2ccc(-c3nc(NC(=O)CCCCC(=O)OC)cs3)nc2-c2csc(n2)-c2csc(n2)[C@H]([C@@H](O)c2ccccc2)NC(=O)CNC(=O)c2nc(sc2COC)[C@H](C(C)C)NC(=O)c2nc1sc2C | 4 µg/mL (≈ 3.23 µM) | 2 µg/mL (≈ 1.61 µM) | > 32 µg/mL | > 32 µg/mL |  |  |  | Active | > 32000 nM
